ChEMBL document CHEMBL4376893, “Identification of Psychoplastogenic N,N-Dimethylaminoisotryptamine (isoDMT) Analogues through Structure-Activity Relationship Studies” (2020)
Active and inactive are the calls of the source. The calls are words filed in the database; no cut-off is given here.

How the values were obtained:
Cortical neurone [1] = experiment: Induction of dendritogenesis in Sprague-Dawley rat cortical neurons assessed as dendritic arbor complexity at 10 uM after 1 hr supplemented with fresh neurobasal medium measured after 71 hrs by Alexa Fluor 488 dye based imaging analysis; type: functional, cell-based
Outline: (§1)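 Cortical neurons from timed-pregnant Sprague Dawley rats, about 15,000 cells/well in B27 Neurobasal. On DIV3, dosed 1 h at 0.1% DMSO (10 μM standard; 10 pM–10 μM in concentration-response runs), then medium replaced and grown 71 h. PFA-fixed, MAP2 immunostained with Alexa Fluor 488 secondary, 20x imaging. Blinded Sholl analysis, Nmax = maximum crossings; ≥6 wells over 2 plates from independent dams.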

Danio rerio = organism: Danio rerio; experiment: Induction of acute behavioural changes in wild type zebrafish Singapore at 7 days post-fertilization stage after 1 hr by imaging analysis; type: functional
Outline: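 Wild-type Singapore larvae at 7 dpf, 8 per well in 300 μL egg water, rested 1 h at RT. DMSO stocks added (0.4% DMSO), then 1 h RT incubation. After 5 min dark acclimation, a 17-min acoustic/visual stimulus battery was run under IR video. Locomotion was taken as changed pixels. Random-forest out-of-bag accuracy versus vehicle wells was used, n = 21 wells.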

Mus musculus [2] = experiment: Induction of head-twitch response in C57BL/6J mouse assessed as reduction in hallucinogenic potential at 1 to 50 mg/kg, iv measured after 20 mins; type: functional, organism-based
Cortical neurone [3] = experiment: Induction of dendritogenesis in Sprague-Dawley rat cortical neurons assessed as increase in dendritic arbor complex at 1 nM after 1 hr supplemented with fresh neurobasal medium measured after 71 hrs by Alexa Fluor 488 dye based imaging analysis; type: functional, cell-based; outline: as §1
Mus musculus [4] = experiment: Induction of head-twitch response in iv dosed C57BL/6J mouse assessed as reduction in hallucinogenic potential measured after 20 mins; type: functional, organism-based
[5] = molecular target: 5-hydroxytryptamine receptor 2A (Rattus norvegicus) (UniProt P14842); settings: Sprague-Dawley, 1 uM
5-hydroxytryptamine receptor 2A (Rattus norvegicus), sequence (P14842 whole entry): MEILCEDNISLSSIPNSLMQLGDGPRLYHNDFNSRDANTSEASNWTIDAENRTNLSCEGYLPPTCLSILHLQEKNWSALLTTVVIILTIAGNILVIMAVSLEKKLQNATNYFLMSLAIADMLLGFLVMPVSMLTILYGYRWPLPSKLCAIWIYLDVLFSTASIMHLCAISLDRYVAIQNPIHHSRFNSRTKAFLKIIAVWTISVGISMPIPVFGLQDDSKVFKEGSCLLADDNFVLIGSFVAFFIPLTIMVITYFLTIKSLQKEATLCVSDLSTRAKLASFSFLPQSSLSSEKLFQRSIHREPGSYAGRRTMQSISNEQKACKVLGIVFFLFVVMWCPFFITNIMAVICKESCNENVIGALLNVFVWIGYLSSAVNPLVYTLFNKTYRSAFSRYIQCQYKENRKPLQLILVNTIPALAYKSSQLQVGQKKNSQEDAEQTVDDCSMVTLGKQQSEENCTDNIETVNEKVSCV

COc1ccc2c(ccn2CCN(C)C)c1.O=C(O)/C=C/C(=O)O
Activity (Cortical neurone [1]): Active | Activity (Danio rerio): Dose-dependent effect | ECmax (Danio rerio): 200 µM | Activity (Mus musculus [2]): inactive

COc1ccc2ccn(CCN(C)C)c2c1
Activity (Cortical neurone [1]): Active | Activity (Danio rerio): Dose-dependent effect | ECmax (Danio rerio): 200 µM | Activity (Mus musculus [2]): Active

CN(C)C(=O)Cn1ccc2ccccc21
Activity (Cortical neurone [1]): inactive

CN(C)CCn1ccc2cccc(OCc3ccccc3)c21
Activity (Cortical neurone [1]): Active

CN(C)CCn1c2ccccc2c2ccccc21
Activity (Cortical neurone [1]): Active

COc1ccc2[nH]cc(CCN(C)C)c2c1 [MEBUFOTENIN]
Activity (Cortical neurone [3]): Active | Activity (Danio rerio): Dose-dependent effect | ECmax (Danio rerio): 200 µM | Activity (Mus musculus [4]): Dose-dependent effect | inhibition [5]: Active

CN(C)CCn1ccc2ccc(F)cc21
Activity (Cortical neurone [1]): Active

COc1cccc2c1ccn2CCN(C)C
Activity (Cortical neurone [1]): inactive

CN(C)CCn1ccc2cccc(F)c21
Activity (Cortical neurone [1]): Active

CN(C)CCn1ccc2c(OCc3ccccc3)cccc21
Activity (Cortical neurone [1]): inactive

CN(C)CCn1ccc2c(F)cccc21
Activity (Cortical neurone [1]): inactive

CN(C)CCn1ccc2cc(F)ccc21
Activity (Cortical neurone [1]): Active

CNC1(c2ccccc2Cl)CCCCC1=O (stereo unspecified)
Activity (Cortical neurone [3]): Active

CN(C)CCn1ccc2ccc(OCc3ccccc3)cc21
Activity (Cortical neurone [1]): Active

CC(C)CCn1ccc2ccccc21
Activity (Cortical neurone [1]): inactive

CN(C)CCc1cn(C)c2ccccc12
Activity (Cortical neurone [1]): Active

CN(C)CCn1cccc1
Activity (Cortical neurone [1]): Active

COc1ccc2c(CCN(C)C)c[nH]c2c1
Activity (Danio rerio): Dose-dependent effect | ECmax (Danio rerio): 200 µM | Activity (Mus musculus [2]): inactive

CN(C)CCn1cnc2ccccc21
Activity (Cortical neurone [1]): Active

COc1cccc2ccn(CCN(C)C)c12
Activity (Cortical neurone [1]): Active

CN(C)CCc1c[nH]c2ccccc12
Activity (Cortical neurone [1]): Active | Activity (Cortical neurone [3]): Active

CN(C)CCn1ccc2ccccc21
Activity (Cortical neurone [1]): Active

CN(C)CCn1ccc2cc(OCc3ccccc3)ccc21
Activity (Cortical neurone [1]): Active
